Shown are actives, neighbours in structure and some others; about 2.2% of the full set was active somewhere.
FLuc act counter: affects firefly luciferase, flagging false hits in luciferase stimulation screens; P08659; ATPlite luciferase biochemical, luminescence, 10 min; 0 = ATP-free wells, 1 = DMSO control; activation factor at 10 µM; 200,000 tested, under 10 active;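 active = luciferase activation factor, scaled between plate controls, of at least 2 with compound at 10 µM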
Target sequence (P08659 whole entry, looked up): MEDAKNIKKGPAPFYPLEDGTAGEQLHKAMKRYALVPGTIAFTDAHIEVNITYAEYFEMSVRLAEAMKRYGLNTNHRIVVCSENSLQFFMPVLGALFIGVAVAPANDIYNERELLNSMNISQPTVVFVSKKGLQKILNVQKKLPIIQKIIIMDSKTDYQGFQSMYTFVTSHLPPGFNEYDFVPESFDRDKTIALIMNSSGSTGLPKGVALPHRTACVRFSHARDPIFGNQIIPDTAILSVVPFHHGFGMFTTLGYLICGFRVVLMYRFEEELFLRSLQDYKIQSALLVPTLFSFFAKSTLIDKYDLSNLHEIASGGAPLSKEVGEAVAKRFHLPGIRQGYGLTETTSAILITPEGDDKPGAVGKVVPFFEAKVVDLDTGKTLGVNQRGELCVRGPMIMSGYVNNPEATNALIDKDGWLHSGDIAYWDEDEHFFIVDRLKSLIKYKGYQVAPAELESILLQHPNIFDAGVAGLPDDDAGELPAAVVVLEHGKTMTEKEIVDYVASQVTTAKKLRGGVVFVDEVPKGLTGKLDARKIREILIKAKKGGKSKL
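Assay system: Luciferase/luciferin detection reagent, cell-free biochemical luciferase assay / Read-out: luciferase activation / Benchmarks: No-ATP low control, compound-free enzyme-plus-ATP high control / Medium: PBS buffer for ATP / Detection: luminescence measurement of luciferase light output / Schedule: 10 min at ambient temperature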
C8 TRAIL sens: sensitizes caspase-8 expressing cells to TRAIL | NB7+C8 cells + TRAIL, ATPlite viability luminescence | inhibition (viability loss, TRAIL sensitization), % at 10 µM | 360,000 tested, 1% active;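 active = compounds causing at least 50% loss of cell viability in the single-dose screen, relative to plate controls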
PPC-1+TRAIL kill: PPC-1 cancer cell killing with TRAIL present. PPC-1 cells + TRAIL, ATPLite viability luminescence. cell killing (% activity), % at 4 µM or 5 µM. 220,000 tested, 0.41% active. AID 1443;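 active = cell killing above 50% in the first pass at 4 µM, then a duplicate retest at 5 µM averaging 50% or more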;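 also: plate controls were cells with TRAIL plus DMSO for no effect and medium-only wells lacking cells for full effect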
HSP90 refold inh: blocks HSP90-mediated luciferase refolding in reticulocyte lysate. Rabbit reticulocyte lysate, luciferase refolding luminescence, 3 h. inhibition, % at 5.6 µM. 290,000 tested, 0.91% active. AID 1789;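 active = inhibition above the screen-wide mean plus 3 SD, computed separately per campaign, cut at about 16% in these data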;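 also: 0% = DMSO wells and 100% = 60 µM geldanamycin wells; inhibitors lower the luminescence because luciferase stays unfolded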
STAT3 inh: STAT3 signaling inhibition; 190,000 tested, 0.89% active; U3A cells, IL-6 STAT3-luciferase reporter, luminescence; host cell line lacks STAT1; inhibition, % at 5.5 µM;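 active = inhibition above the mean inhibition across all screened compounds plus 3 SD, cut at about 44% in these data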;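 also: 0% = DMSO only wells and 100% = 100 µM nifuroxazide control wells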
FLuc inhib CS: inhibits firefly luciferase, flagging false hits in luciferase inhibition screens | inhibition, % at 10 µM | 200,000 tested, 1.5% active | ATPLite firefly luciferase biochemical luminescence, 10 min | AID 1006;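 active = inhibition above about 50% when tested at 10 µM, limit read from the data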
HSP90 inh confirm: confirmation of HSP90 inhibitors. inhibition, % at 5.9 µM. 2,300 tested, 64% active. shares compounds with HSP90 refold inh. rabbit reticulocyte lysate, luciferase refolding luminescence, 3 h; in the data active = inhibition above about 18%;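 also: 0% = vehicle wells and 100% = reference inhibitor wells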
luciferase ctr: blocks native firefly luciferase in HSP90 counter-screen | shares compounds with HSP90 refold inh | purified native firefly luciferase, luminescence | inhibition, % at 5.9 µM | 2,300 tested, 48% active | AID 1847;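 active = inhibition above the mean inhibition of all tested sample wells plus 3 SD, cut at about 10% in these data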;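 also: 0% = DMSO with luciferase and 100% = wells lacking luciferase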
* = called active by the depositor; · = not tested or not shown.

SMILES	FLuc act counter	C8 TRAIL sens	PPC-1+TRAIL kill	HSP90 refold inh	STAT3 inh	FLuc inhib CS	HSP90 inh confirm	luciferase ctr
Cc1ccc(S(=O)(=O)N(C)C)cc1NC(=O)COC(=O)CCC1CCCC1	·	-7	·	·	·	·	·	·
O=C(Nc1cccc(O)c1)c1cc(-c2cccs2)on1	·	17	·	31*	·	·	64*	57*
CN1CCN(NC(=O)c2cc(-c3cccc(Cl)c3)nc3ccccc23)CC1	1.1	-13	20	0	-4	-8	·	·
COc1ccc(Cl)cc1NC(=O)c1cc(-c2ccccc2O)n[nH]1	1	15	35	0	10	2	·	·
O=C(NCc1ccc(Cl)cc1)N1CCN(S(=O)(=O)c2ccccc2)CC1	·	1	·	38*	·	·	-1	-6
CN(CC#CC(O)(c1ccccc1)c1ccccc1)C(C)(C)C	·	-14	8	-1	·	·	·	·
Nn1cnnc1SCC(=O)Nc1ccc(C2CCCCC2)cc1	0.8	0	27	0	-1	16	·	·
CC(C)(C)c1ccc(C(=O)N2CCN(Cc3ccccc3)CC2)cc1	·	3	·	22*	·	·	-3	-17
Cc1cc(NC2CCCC2)n2ncc(-c3ccccc3)c2n1	·	59*	·	59*	·	·	71*	70*
COc1ccc(NC2=C(C(C)=O)C(c3ccc(N(C)C)cc3)C(C(C)=O)C(C)(O)C2)cc1 (stereo unspecified)	1	-10	25	2	-2	0	·	·
O=C(COC(=O)C1(c2ccccc2F)CCCC1)N1CCNC1=O	·	-11	·	·	·	·	·	·
CCc1cc(C(=O)Nc2ncccc2O)sc1C	·	30	·	43*	·	·	53*	43*
CCOC(=O)N1CCN(C(=O)c2ccc3nc(N4CCCCC4)sc3c2)CC1	1.1	-10	-12	22*	-2	-8	23*	-6
CC1(C)C2CC=C(/C=N/NC(=S)NCCc3ccccc3)C1C2 (stereo unspecified)	1.1	-5	-2	0	-5	-8	·	·
COc1ccccc1C(=O)NCCn1cc(SCC(=O)NCC2CCCO2)c2ccccc21 (stereo unspecified)	·	-2	·	1	·	·	·	·
Cc1nc(Nc2ccc(C(=O)O)cc2)sc1-c1ccccc1	0.6	15	28	34*	72*	45	84*	63*
CC(=O)N(c1cccc(Br)c1)c1nc(C)cc(C)c1C#N	·	7	6	-4	·	·	·	·
Cc1ccc(C2C(C#N)=C(N)Oc3n[nH]c(-c4cccs4)c32)cc1 (stereo unspecified)	1	9	19	8	0	1	·	·
COCCn1c(SCC(=O)NC2CCCC2)nc2c(c1=O)SCC2	·	8	·	0	·	·	·	·
C#CCOCCOCCOCCNc1nc(N2CCN(C(=O)Cn3cc(CC(C)O)nn3)CC2)nc(N2CCN(C(=O)[C@H]([C@@H](C)CC)n3cc(CCCCN)nn3)CC2)n1 (stereo partly specified)	·	-8	·	·	·	·	·	·
CCn1c(C)nc2cc(N)ccc21	·	25	8	34*	·	·	8	-2
Cc1ccc(OCCCCn2cnc3ccccc32)cc1	1	-1	30	0	26	3	·	·
COc1cc(/C=N/Nc2ccc(Cl)c(C(=O)O)c2)ccc1OC(=O)c1ccccc1F	·	-20	·	54*	·	·	80*	-28
Cc1ccc(NC(=S)NC(=O)C2CC2)c(C)c1	·	-17	·	31*	·	·	-10	-18
CCO[C@H]1OC(C(=O)NCc2nc3ccccc3[nH]2)=C[C@@H](c2cn(C(C)=O)c3ccccc23)[C@@H]1CCCO	·	14	·	·	·	·	·	·
SMILES	FLuc act counter	C8 TRAIL sens	PPC-1+TRAIL kill	HSP90 refold inh	STAT3 inh	FLuc inhib CS	HSP90 inh confirm	luciferase ctr
N=c1sccn1CC(=O)Nc1ccc([N+](=O)[O-])cc1Cl	·	-9	15	21*	·	·	4	4
COC(=O)C(C(C)C)N(Cc1cc(OC)cc(OC)c1)S(=O)(=O)CCl (stereo unspecified)	·	-1	·	·	·	·	·	·
CCN(CC)c1ccc(C2Nc3cccc4cccc(c34)N2)cc1	·	15	·	57*	·	·	2	-7
C=CCOc1ccccc1CNc1cccc(F)c1	1.1	-16	-12	-4	-14	-7	·	·
O=C(NCCCN1CCCC1)Nc1ccccc1[N+](=O)[O-]	·	-10	·	2	·	·	·	·
CCOc1ccc(CCNC(=O)C2CCN(c3nn4c(=O)cc(C)nc4s3)CC2)cc1	1	32	21	18*	1	-1	-9	-12
COc1cc(/C=N/NS(=O)(=O)c2ccc3ccccc3c2)ccc1OCc1ccc(C(=O)O)cc1	·	10	4	51*	·	·	-6	-13
O=C(CNC(=O)c1ccccc1)N/N=C/c1cc(Br)ccc1O	1	44	39	-5	0	-4	·	·
CCc1cc(=O)oc2cc(OC(C)C(=O)O)c(Cl)cc12 (stereo unspecified)	1	21	-2	3	5	-4	·	·
CCCCn1c(N)c(N(Cc2ccccc2OC)C(=O)c2cc(CC)c(C)s2)c(=O)[nH]c1=O	·	-2	·	·	·	·	·	·
Cc1ccc(-c2nc(-c3ccncc3)no2)cc1C	·	27	·	21*	·	·	29*	25*
CCCc1sc(N/N=C/c2ccccn2)nc1-c1ccc(F)cc1	1	5	-4	64*	13	-4	-2	-11
CCN1CCN(Cc2ccc(NC(=O)c3ccc(C)c(NC(=O)c4cccc(-c5cn[nH]c(=O)c5)c4)c3)cc2C(F)(F)F)CC1	·	38	·	20*	·	·	19*	-8
COC(=O)c1sc(NC(=O)c2ccoc2C)nc1C	1	-1	15	1	5	4	·	·
C[n+]1c(/C=C/c2ccc3c(c2)OCO3)ccc2ccccc21	0.9	-1	·	32*	14	6	54*	55*
CCCOc1ccc(C2Nc3cccc4cccc(c34)N2)cc1	·	-5	·	39*	·	·	18*	-17
Cc1ccc(NC(=O)COC(=O)[C@H](C)NC(=O)c2ccccc2)cc1S(=O)(=O)N1CCOCC1	·	-10	-2	-3	·	·	·	·
Nc1cc2nsnc2cc1Br	1	96*	0	25*	24	-5	14	-5
C[C@H]1CN([C@@H](C)CO)C(=O)CCCn2cc(nn2)CO[C@@H]1CN(C)C(=O)Nc1ccc(N2CCCCC2)cc1	·	-16	·	·	·	·	·	·
COc1ccc(-c2coc3cc(O)ccc3c2=O)cc1	·	28	·	·	·	·	·	·
CSc1ccccc1CNC(=O)C1(C)CCCN1CC(C)C (stereo unspecified)	·	-1	·	·	·	·	·	·
COc1ccc(N2CCC(CNC(=S)Nc3cccc(OC)c3)C2)cc1 (stereo unspecified)	1.1	·	14	18*	8	-7	0	-10

High-throughput results (PubChem)
